Assay results as given in ChEMBL document CHEMBL1147917, “Synthesis and crystallographic analysis of benzophenone derivatives--the potential anti-inflammatory agents” (Bioorg Med Chem, 2007).
Activity calls are given as the source filed them. The calls are words filed in the database; no cut-off is given here.

Experiments:
[1] = tested on: Rattus norvegicus; test: Antiinflammatory activity against carrageenan-induced paw edema in Albino rat assessed as oedema inhibition relative to control at 80 mg/kg, po; format: functional
In short: (§1)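 Rats given test compound orally; 30 min later, 0.2 mL of 1% carrageenan in 0.9% NaCl injected subcutaneously into plantar aponeurosis of the hind paw. Paw volume measured by water plethysmometer before and at 3 h. Mean paw-volume increase compared with a carrageenan-only control group of five rats. % inhibition = (1 − Gt/Gc) × 100. Values are means of three determinations.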

[2] = tested on: Rattus norvegicus; test: Toxicity in rat assessed as incidence of hyperaemia at 200 mg/kg, po; format: organism-based; parameters: dose 200 mg/kg, route oral; details: in vivo
In short: (§2)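 Groups of 10 rats (200–230 g), fasted 24 h, dosed orally; controls untreated. Sacrificed 5 h after dosing. Stomach and small intestine examined under microscope for hyperaemia, epithelial shedding, petechiae, frank haemorrhage, erosion or discrete ulceration with or without perforation. Result expressed as percentage of animals affected.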

[3] = tested on: Rattus norvegicus; test: Toxicity in rat assessed as incidence of ulcer at 100 mg/kg, po; format: organism-based; parameters: dose 100 mg/kg, route oral; details: in vivo; in short: as §2
[4] = tested on: Rattus norvegicus; test: Antiinflammatory activity against carrageenan-induced paw edema in Albino rat assessed as oedema inhibition relative to control at 20 mg/kg, po; format: functional; in short: as §1
[5] = tested on: Rattus norvegicus; test: Toxicity in rat assessed as incidence of hyperaemia at 100 mg/kg, po; format: organism-based; parameters: dose 100 mg/kg, route oral; details: in vivo; in short: as §2
[6] = Toxicity in ip dosed Albino mouse; format: organism-based; details: in vivo, read-out: ALD50
In short: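 Albino mice, 25–30 g, groups of 10, given test compounds intraperitoneally at different dose levels. Mortality per group recorded 24 h after dosing. Approximate 50% lethal dose (ALD50) calculated from mortality data by the Smith method.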

[7] = tested on: Rattus norvegicus; test: Antiinflammatory activity against carrageenan-induced paw edema in Albino rat assessed as oedema inhibition relative to control at 40 mg/kg, po; format: functional; in short: as §1
[8] = tested on: Rattus norvegicus; test: Toxicity in rat assessed as incidence of hyperaemia at 400 mg/kg, po; format: organism-based; parameters: dose 400 mg/kg, route oral; details: in vivo; in short: as §2
[9] = tested on: Rattus norvegicus; test: Toxicity in rat assessed as incidence of ulcer at 400 mg/kg, po; format: organism-based; parameters: dose 400 mg/kg, route oral; details: in vivo; in short: as §2
[10] = tested on: Rattus norvegicus; test: Antiinflammatory activity against carrageenan-induced paw edema in po dosed Albino rat assessed as oedema inhibition; format: functional
[11] = species on record: Oryctolagus cuniculus; test: Inhibition of rabbit microsomal COX at 10 uM
In short: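 COX source: microsomal pellet from minced, homogenized rabbit distal colon mucosa in 0.1 M Tris, pH 8.0, used immediately. Microsomes preincubated with test agent 10 min at 37 °C in Tris-HCl pH 8.0 with 2 mM glutathione, 5 mM L-tryptophan and 1 µM haematin. Then 20 µM arachidonic acid plus [1-14C] tracer added for 5 min at 37 °C. PGE2 separated by isocratic HPLC; co-eluting radioactivity counted by scintillation. % inhibition calculated versus paired controls.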

[12] = tested on: Rattus norvegicus; test: Toxicity in rat assessed as incidence of ulcer at 200 mg/kg, po; format: organism-based; parameters: dose 200 mg/kg, route oral; details: in vivo; in short: as §2

SMILES | inhibition in vivo at 80 mg/kg [1] [%] | Activity [2] [%] | Activity [3] [%] | inhibition in vivo at 20 mg/kg [4] [%] | Activity [5] [%] | LD50 [6] [mg/kg] | inhibition in vivo at 40 mg/kg [7] [%] | Activity [8] [%] | Activity [9] [%] | ED50 [10] [mg/kg] | Activity [11] | Activity [12] [%] | inhibition [11] [%]
Cc1ccc(OC(=O)c2ccccc2)c(C(=O)c2cccc(F)c2)c1 | 40.5 | 40 | 50 | 18.5 | 25 | > 1000 | 30.2 | 50 | 75 | 75.5 | inactive | 65 | 
O=C(Oc1ccc(Cl)cc1C(=O)c1ccc(Cl)cc1)c1ccc(Cl)cc1 | 60.1 | 80 | 5 | 35.5 | 60 | > 1000 | 48.5 | 100 | 15 | 65.5 |  | 10 | 60
CCCCC1C(=O)N(c2ccccc2)N(c2ccccc2)C1=O [PHENYLBUTAZONE] | 55.1 | 50 | 35 | 30.1 | 25 |  | 33 | 80 | 90 |  |  | 65 | 85
O=C(Oc1ccc(Br)cc1C(=O)c1ccc(Cl)cc1)c1ccc(Cl)cc1 | 77.1 | 70 | 5 | 23.4 | 50 | > 1000 | 46.5 | 100 | 25 | 61.5 |  | 10 | 87
Cc1ccc(C(=O)Oc2ccc(C)cc2C(=O)c2ccc(C)cc2)cc1 | 60.1 | 60 | 10 | 20.6 | 40 | > 1000 | 30.5 | 80 | 20 | 76.2 |  | 15 | 65
Cc1ccc(C(=O)c2cc(F)ccc2OC(=O)c2ccc(Cl)cc2)cc1 | 64.1 | 70 | 15 | 16.6 | 50 | > 1000 | 44.6 | 90 | 25 | 76.2 |  | 20 | 70
Cc1ccc(C(=O)Oc2ccc(Cl)cc2C(=O)c2ccc(Cl)cc2)cc1 | 77.1 | 70 | 10 | 29.2 | 50 | > 1000 | 30.4 | 100 | 20 | 60.5 |  | 15 | 85
Cc1ccc(C(=O)c2cc(C)ccc2OC(=O)c2ccc(Cl)cc2)cc1 | 85.5 | 50 | 15 | 31.4 | 25 | > 1000 | 46.5 | 75 | 18 | 57.3 | inactive | 25 | 
Cc1ccc(C(=O)Oc2ccc(C)cc2C(=O)c2ccccc2)cc1 | 46.5 | 35 | 45 | 15.5 | 20 | > 1000 | 29.4 | 55 | 80 | 75.5 | inactive | 55 | 
CC(=O)Oc1ccccc1C(=O)O [ASPIRIN] | 55.1 | 55 | 75 | 29.5 | 25 |  | 30.5 | 85 | 85 | 95.5 |  | 90 | 95
O=C(Oc1ccc(Cl)cc1C(=O)c1cccc(Cl)c1Cl)c1ccccc1 | 63.8 | 90 | 10 | 21.1 | 70 | > 1000 | 29.8 | 100 | 40 | 63.6 |  | 20 | 40
Cc1ccc(C(=O)Oc2ccc(F)cc2C(=O)c2ccc(C)cc2)cc1 | 50.5 | 55 | 20 | 20.5 | 30 | > 1000 | 35.5 | 90 | 45 | 70.1 |  | 25 | 30
Cc1ccc(OC(=O)c2ccccc2)c(C(=O)c2ccc(Cl)cc2)c1 | 47.5 | 40 | 40 | 14.7 | 20 | > 1000 | 24.2 | 60 | 80 | 77.9 | inactive | 50 | 
Cc1ccc(OC(=O)c2ccccc2)c(C(=O)c2ccccc2)c1 | 56.4 | 60 | 10 | 15.1 | 40 | > 1000 | 29.9 | 100 | 40 | 78.6 |  | 20 | 20
Cc1ccc(OC(=O)c2cccc(Cl)c2)c(C(=O)c2cccc(Cl)c2)c1 | 56.4 | 40 | 50 | 15.1 | 25 | > 1000 | 29.9 | 50 | 75 | 55.7 | inactive | 65 | 
Cc1ccc(OC(=O)c2ccccc2C)c(C(=O)c2ccccc2C)c1 | 64.8 | 70 | 20 | 17.5 | 50 | > 1000 | 33.9 | 90 | 40 | 78.9 |  | 30 | 70
